Screening data as filed in PubChem.
CSC inhib: cancer stem cell viability inhibitors, primary screen, luminescence. cancer stem cell-like cells viability. inhibition, % at 7.5 µM. 300,000 tested, 1.1% active. AID 2717, 2010; in the data active = inhibition above about 75%; inconclusive = no clear call, values can overlap the other calls; tested in HMLE shEcad cells
Mdm2-MdmX inh: inhibitors of human Mdm2-MdmX association, primary screen, cell-based, luminescence, split luciferase, SaOS-2, uHTS; 330,000 tested, 3% active; Protein Mdm4 (Homo sapiens) + E3 ubiquitin-protein ligase Mdm2 (Homo sapiens), …; AID 485346, 2010; SaOS-2 split-luciferase Mdm2/MdmX complementation; inhibition, % at 8 µM;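 active = inhibition of at least 50% at 8 µM in the primary screen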
Target sequence (O15151 whole entry, looked up): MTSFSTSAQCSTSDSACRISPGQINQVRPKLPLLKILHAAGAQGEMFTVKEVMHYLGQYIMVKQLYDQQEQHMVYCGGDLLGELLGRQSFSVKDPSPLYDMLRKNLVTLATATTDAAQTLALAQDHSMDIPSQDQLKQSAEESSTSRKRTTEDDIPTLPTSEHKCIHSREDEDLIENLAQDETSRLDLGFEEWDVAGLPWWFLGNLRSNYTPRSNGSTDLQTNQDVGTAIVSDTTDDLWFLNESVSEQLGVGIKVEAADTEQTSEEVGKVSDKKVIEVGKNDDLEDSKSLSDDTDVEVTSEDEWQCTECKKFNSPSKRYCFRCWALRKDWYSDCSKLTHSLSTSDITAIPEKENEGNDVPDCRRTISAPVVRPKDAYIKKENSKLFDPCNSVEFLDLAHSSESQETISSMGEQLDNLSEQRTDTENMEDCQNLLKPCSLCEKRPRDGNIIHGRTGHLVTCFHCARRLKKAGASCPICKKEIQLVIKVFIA
Target sequence (Q00987 whole entry, looked up): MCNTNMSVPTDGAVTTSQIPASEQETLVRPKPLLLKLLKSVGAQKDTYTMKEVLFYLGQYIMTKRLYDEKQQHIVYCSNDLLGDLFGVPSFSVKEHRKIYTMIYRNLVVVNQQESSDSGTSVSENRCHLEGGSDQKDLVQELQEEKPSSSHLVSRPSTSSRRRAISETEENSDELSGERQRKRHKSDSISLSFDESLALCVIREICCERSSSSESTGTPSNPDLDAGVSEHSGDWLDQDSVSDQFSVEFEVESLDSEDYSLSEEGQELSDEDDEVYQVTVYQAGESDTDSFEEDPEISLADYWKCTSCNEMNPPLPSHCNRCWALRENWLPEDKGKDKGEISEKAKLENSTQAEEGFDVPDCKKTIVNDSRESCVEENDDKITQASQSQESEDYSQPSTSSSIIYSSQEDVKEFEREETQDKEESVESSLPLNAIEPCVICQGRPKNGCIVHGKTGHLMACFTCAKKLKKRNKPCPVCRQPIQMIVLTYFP
T cruzi inh: inhibitors of intracellular T. cruzi growth, primary screen, luminescence, NIH3T3 host cells. 300,000 tested, 1.4% active. T. cruzi beta-gal in NIH3T3, 90 h. inhibition, % (test concentration not listed). AID 1885, 2009;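 active = mean inhibition across valid replicates above about 55%, limit read from the data; inconclusive = mean below that limit but half or more replicates reach it; inactive = mean below it, under half of replicates reach it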;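 note: signal also drops with host cell toxicity which is not excluded here; higher percent means less beta-gal luminescence so fewer parasites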
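System: Mouse NIH/3T3 fibroblasts infected with β-gal-expressing T. cruzi Tulahuen C4 | Quantity: NIH/3T3 cells, 5,000 per well | Reagent: 5000 reporter trypomastigotes per well | Dosing: Compound pinned at 50 nL/well, DMSO | Schedule: 3 h host attachment, then at least 90 h co-culture | Detection: GalScreen luminescence, 60 min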
Calb FLC: C. albicans growth inhibition with fluconazole, primary screen, CaCi-2 strain, Alamar Blue fluorescence | C. albicans CaCi-2 (fluconazole-resistant clinical isolate) + fluconazole, 48 h | growth inhibition, % (concentration not given with the values) | 300,000 tested, 0.57% active;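 active = growth inhibition above about 58% in most replicates, limit read from the data, passing the limit was not always enough; inconclusive = exactly half the replicates above a set limit; inactive = most replicates below a set limit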;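 note: all wells also contain fluconazole at 8 µg/ml as a sub-toxic cotreatment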
Beta apoptosis: inhibitors of cytokine-induced beta cell apoptosis, primary screen, luminescence | AID 435005, 2010 | protection from apoptosis, % (test concentration not listed) | 300,000 tested, 0.8% active | INS-1E cytokine-induced death, ATP luminescence, 48 h; percent of positive-control rescue, neutral wells zero;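 active = Every replicate reaches about 75%, or at least half do and their mean reaches it too, limit read from the data; inconclusive = At least half of replicates reach the limit but their mean does not; inactive = Under half of replicates reach the limit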;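 note: higher means more ATP so stronger rescue from cytokine killing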
SKKanGAS inh: S. pyogenes SKKanGAS growth inhibitors in kanamycin, primary screen, streptokinase expression inhibitor project, SKKanGAS strain, BacTiter-Glo luminescence; inhibition, % at 7.5 µM; 6 h; AID 1662, 2009; 300,000 tested, 1.3% active;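 active = mean replicate score, as percent of positive control median, at least 50; inconclusive = mean below 50 but one replicate at or above 50; inactive = mean and every replicate below 50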;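 note: strain carries kanamycin resistance gene driven by streptokinase promoter and grows in 40 µg/ml kanamycin; loss of luminescence reflects streptokinase promoter inhibition or plain growth inhibition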
Hits are given with their value; – = inactive; ? = inconclusive; · = no result shown; ! = a repeat was not active. Hits are enriched below; roughly 5.7% of the tested compounds scored in any of these assays.

SMILES | CSC inhib | Mdm2-MdmX inh | T cruzi inh | Calb FLC | Beta apoptosis | SKKanGAS inh
COC(=O)C1=C(C(=O)OC)[C@@H]2N(C)c3ccccc3[C@@]23C[C@@H](CO)N(C(=O)C2CCC2)C3=N1 | – | – | – | – | – | –
Cc1ccc2nc(-c3ccc(O)c(O)c3)cn2c1 | – | – | – | – | – | –
CC(C)(C)C(=O)CNS(=O)(=O)c1ccc(S(=O)(=O)NC2CC2)cc1 | – | – | – | – | – | –
Cn1nc(C(=O)NCc2ccccc2Cl)c2c1-c1ccccc1S(=O)(=O)C2 | – | – | – | – | – | –
CC(=O)N1CCN(C(=O)c2ccc(Cl)c(S(=O)(=O)N3CCc4ccccc43)c2)CC1 | · | – | · | · | – | ·
CSc1nc(NNC=O)cc(Oc2ccc(NC(C)=O)cc2)n1 | – | – | – | – | – | –
CCN(CC)S(=O)(=O)c1ccc(C(=O)Nc2cc(S(=O)(=O)N3CCOCC3)ccc2O)cc1 | – | – | · | · | – | ·
Cc1cc(C(=O)N(C)CC2CCCN(CCc3ccc(F)cc3)C2)c(C)o1 (stereo not given) | – | – | 56 | – | – | –
CCNc1nc(Oc2c(Cl)cccc2Cl)cc(C(F)(F)F)n1 | ? | – | – | – | – | 53
CCN(CC)S(=O)(=O)c1cc(C)ccc1NC(=S)Nc1cccnc1 | – | – | – | – | 81.8 | –
Cc1ccc2cc(/C=N/Nc3nc4ccccc4[nH]3)c(Cl)nc2c1 | · | · | – | – | · | –
COc1ccc(CNCCc2ccc(Cl)cc2)cc1OCc1ccccc1 | – | – | 70 | – | – | –
CC(C)[C@H](NC(=O)[C@H]1N2C(=O)c3ccccc3C2SC1(C)C)C(=O)NCc1ccco1 (stereo not given in full) | – | – | – | – | – | –
CCn1c2ccccc2c2cc(NS(=O)(=O)c3ccc(C)cc3)ccc21 | 83.5 | – | – | – | – | –
CC1CCc2c(sc(NS(=O)(=O)c3ccccc3)c2C(=O)OC(C)C)C1 (stereo not given) | – | – | – | · | – | 95
Cc1cc(C)c2nc(NC(=O)c3ccc([N+](=O)[O-])o3)sc2c1 | – | – | – | – | · | –
O=C(N/N=C/c1c(O)ccc2ccccc12)c1ccc[n+](CCO)c1 | – | – | – | – | – | –
Cc1ccc(NNC(=O)c2ccno2)c(C)c1 | – | – | – | – | – | –
COc1ccc(NC(=O)c2cc(S(=O)(=O)N3CCc4ccccc43)cn2C)cc1OC | – | – | – | – | – | –
CCN(CC)c1ccc(/C=N/N(c2ccccc2)c2ccccc2)c(O)c1 | – | – | – | – | 95 | –
Cc1ccc(-c2cn(-c3ccccc3)c3[n+]2CCCS3)cc1 | – | – | – | 99.2! | 110.9 | –
Cc1ccc(-c2cc(C(=O)N3N=C(C(F)F)CC3(O)C(F)F)c3ccccc3n2)cc1C (stereo not given) | 98 | – | 64 | – | – | –
CS(=O)(=O)N(CC(=O)N1CCc2ccccc2C1)c1ccccc1Br | – | – | – | – | – | –
Clc1ccc(-c2n[nH]c3c2CCC3)c(Cl)c1 | – | – | – | – | – | 95.7
CCc1nc2c3cnn(-c4cc(Cl)ccc4C)c3ncn2n1 | – | – | – | – | – | 53
SMILES | CSC inhib | Mdm2-MdmX inh | T cruzi inh | Calb FLC | Beta apoptosis | SKKanGAS inh
O=C(c1ccc(CNS(=O)(=O)c2ccc(Br)cc2)cc1)N1CCCCCC1 | – | – | – | – | – | –
CNC(=S)N1CCN(c2c(F)cc3c(=O)c(C(=O)O)cn(C4CC4)c3c2OC)CC1C (stereo not given) | – | – | – | – | – | 104
COc1cc(S(=O)(=O)N2CCCCCC2)c(OC)cc1Br | 78.6 | – | – | – | – | –
CC(C)(C)C(=O)Nc1ccc(C(=O)N/N=C/c2ccccc2OC(=O)c2ccccc2)cc1 | – | – | – | – | 87 | –
CCOC(=O)c1cccc(NC(=O)Nc2ccc(OCC)cc2)c1 | – | – | – | – | – | –
CC(=O)OCC(=O)Nc1ccc([N+](=O)[O-])cc1Cl | – | – | – | – | – | –
COC(=O)c1c(C)oc2ccc(N(C(=O)c3ccncc3)S(=O)(=O)c3ccc(C)cc3C)cc12 | – | – | – | – | 99.8 | –
O=C(Nc1nc2c(F)cc(F)cc2s1)c1ccc([N+](=O)[O-])o1 | 96.5 | – | – | – | – | –
Cc1ccc(OCC(=O)Oc2cccc(C)c2C)cc1 | – | – | – | – | – | –
CCCCNC(=O)c1cn(C)c2ccc(S(=O)(=O)N3CCCC3)cc2c1=O | – | – | – | 85.5 | – | –
C=CCC1(C(=O)NCCO)CCN(C(=O)OC(C)(C)C)CC1 | – | – | – | – | – | –
CCOC(=O)c1c(C)[nH]c(N=Nc2ccc(C)cc2)c1C | – | – | – | – | – | –
COc1ccc(CN(C(=S)Nc2ccccc2)C2CC(=O)N(c3ccc(F)cc3)C2=O)cc1 (stereo not given) | – | – | – | – | – | –
COc1ccc(-c2cc3nc(-c4ccccc4)cc(N4CCCC(O)C4)n3n2)cc1 (stereo not given) | 94 | – | ? | – | – | 54
COc1ccc(CCN2CCCC(CN(C)C(=O)c3cc(C)oc3C)C2)cc1 (stereo not given) | – | – | 63 | – | · | –
CC(/C=C1\SC(=Nc2cccnc2)NC1=O)=C\c1ccccc1 | – | – | – | – | – | 56.1
C[C@H](NS(=O)(=O)c1c(Cl)cccc1Cl)C(=O)NNC(=O)COc1ccccc1F | – | – | · | · | – | ·
CC1CCCN(c2ccc(C(=O)Nc3ccc4c(c3)OCO4)cc2[N+](=O)[O-])C1 (stereo not given) | 102.0 | – | – | – | – | –
Cc1cc(=O)oc2c3c(cc(OCC(=O)NC4CC4)c12)OC(C)(C)CC3 | – | – | – | – | – | 88.0
CCN(CC)S(=O)(=O)c1cc(C(=O)Nc2cccnc2)ccc1Cl | – | – | – | – | – | –
COc1ccccc1/C=C(\NC(=O)c1ccccc1)C(=O)NCc1ccco1 | – | – | – | – | – | –
O=C(Nc1nccs1)c1ccc(COc2ccccc2Cl)o1 | 81.2 | – | – | – | – | –
COc1ccc(-c2nnc(NC(=O)C3CCCN3S(=O)(=O)c3cccs3)o2)cc1 (stereo not given) | · | – | – | – | – | 56
CC(=O)Cc1nsc(Nc2ccc(Cl)cc2)n1 | – | – | · | 118 | – | ·
CCCn1c(NC(=O)C2CCN(S(=O)(=O)c3cccs3)CC2)nc2ccccc21 | – | – | – | – | – | 51
COc1ccc2c(c1)C=C(CN1CCN(Cc3ccccc3C)C(CCO)C1)CO2 (stereo not given) | – | – | 55.3 | – | – | –
O=C1C=C(N2CCCCC2)c2ccccc2C1=O | 97.4 | – | – | – | 117.0 | 82.1
